Like-named read-outs stand apart in the source and are kept apart here.

One series relates to U87MG cells. Put plainly: MTT antiproliferative assay on U87MG glioblastoma cells. The note with it: for viability at 10 µM: Homo sapiens, U-87 MG, read-out: % Viability U87MG, 10 μM, ± SD. The class given is cell-based, human. (In general: Formazan colour is commonly taken as a measure of viable cells.)
Another series has as its system HEK293 cells. Put plainly: MTT cytotoxicity assay on HEK293 healthy cell line. In kind it is cell-based, human. Put shortly: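 HEK293 cells were seeded 24 h before treatment. Compound was dissolved in DMSO (<1%) and diluted in DMEM, tested up to 100 μM. After 24 and 48 h exposure, wells were washed with D-PBS, and MTT from a 5 mg/mL stock was added for 4 h. Formazan was solubilised in DMSO and absorbance read at 540 nm. At least three independent experiments; IC50 given as mean ± SD.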

Series [1] deals with T1, human adenosine A1 receptor (Homo sapiens, UniProt P30542).
T1 sequence (P30542 1-326): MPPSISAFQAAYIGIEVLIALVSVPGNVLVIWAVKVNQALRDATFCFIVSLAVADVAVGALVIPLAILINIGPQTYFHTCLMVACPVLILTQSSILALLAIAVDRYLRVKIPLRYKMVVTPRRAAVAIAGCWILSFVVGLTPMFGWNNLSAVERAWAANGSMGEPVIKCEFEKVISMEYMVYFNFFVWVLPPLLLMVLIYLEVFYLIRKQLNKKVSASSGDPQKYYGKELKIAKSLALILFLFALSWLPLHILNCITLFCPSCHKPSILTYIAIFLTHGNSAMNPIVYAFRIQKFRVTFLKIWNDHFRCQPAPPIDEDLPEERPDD
The series can be described thus: Adenosine A1 receptor radioligand binding. The note with it: read-out: Inhibition of A1 receptor radioligand binding. The procedure, abridged:
(§1)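 Membranes came from CHO cells expressing recombinant human A1 and HEK293 cells expressing human A2A. Cells were homogenised, centrifuged at 4°C and stored in buffer with 3 U/mL adenosine deaminase. Test compound (1 μM) was incubated with A1 membranes (40 μg) plus 2 nM [3H]DPCPX, or A2A membranes (20 μg) plus 15 nM [3H]ZM241385. Incubation was 60 min, 25°C, in 50 mM Tris-HCl pH 7.4 with 10 mM MgCl2. Bound ligand was GF/B-filtered and scintillation-counted.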

For series [2], the target named is human adenosine A2A receptor (Homo sapiens, UniProt P29274). The series can be described thus: Adenosine A2A receptor radioligand binding. The note with it: read-out: Inhibition of A2A receptor radioligand binding. Put shortly:
as §1

The subject of a further series is MCF7 cells. The series can be described thus: MTT antiproliferative assay on MCF7 cells. To be noted: read-out: IC50 MCF7, mean ± SD. In kind it is cell-based, human. Put shortly: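 MCF7 cells were kept in DMEM/F-12 with 10% FBS, penicillin/streptomycin and L-glutamine, passaged every 3 days, and seeded 24 h before treatment. Compound was dissolved in DMSO (<1%) and diluted in DMEM. After 24 and 48 h exposure, cells were washed with D-PBS and given MTT from a 5 mg/mL stock for 4 h. Formazan was dissolved in DMSO and read at 540 nm. At least three independent experiments; mean ± SD.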

A further series relates to U87MG cell line. To be noted: read-out: IC50 on U87MG cell line; cited from earlier work.
Where [3] appears, read: Homo sapiens, HEK293, read-out: IC50 HEK293.

Sequence of human adenosine A2A receptor (P29274 whole entry): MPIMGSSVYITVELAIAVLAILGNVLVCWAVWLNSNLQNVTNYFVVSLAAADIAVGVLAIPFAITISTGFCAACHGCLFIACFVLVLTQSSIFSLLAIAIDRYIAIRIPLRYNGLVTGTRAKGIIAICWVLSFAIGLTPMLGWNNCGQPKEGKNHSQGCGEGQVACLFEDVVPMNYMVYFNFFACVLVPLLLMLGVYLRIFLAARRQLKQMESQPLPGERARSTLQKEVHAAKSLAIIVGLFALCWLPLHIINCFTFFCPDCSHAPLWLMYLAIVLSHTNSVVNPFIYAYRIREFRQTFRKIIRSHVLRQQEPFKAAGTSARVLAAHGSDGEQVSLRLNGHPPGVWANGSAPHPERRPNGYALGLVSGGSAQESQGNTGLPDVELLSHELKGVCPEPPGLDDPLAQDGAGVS

Consider `COc1ccc(-c2nc(SCC(=O)c3sc(-c4ccccc4)nc3C)[nH]c(=O)c2C#N)cc1OC` [Compound 4d, 4-(3,4-dimethoxyphenyl)-2-((2-(4-methyl-2-phenylthiazol-5-yl)-2-oxoethyl)thio)-6-oxo-1,6-dihydropyrimidine-5-carbonitrile], for which the viability at 10 µM in the series on U87MG cells is less than 70%.

With `Cc1nc(-c2ccccc2)sc1C(=O)CSc1nc(-c2cccc(Cl)c2)c(C#N)c(=O)[nH]1` [Compound 4e, 4-(3-chlorophenyl)-2-((2-(4-methyl-2-phenylthiazol-5-yl)-2-oxoethyl)thio)-6-oxo-1,6-dihydropyrimidine-5-carbonitrile], the concentration for half-maximal inhibition (IC50) in the series with HEK293 cells (setting [3]) was greater than 100 µM.

Regarding `Cc1nc(-c2ccccc2)sc1C(=O)CSc1nc(-c2ccc(Cl)cc2)c(C#N)c(=O)[nH]1` [Compound 4f, 4-(4-chlorophenyl)-2-((2-(4-methyl-2-phenylthiazol-5-yl)-2-oxoethyl)thio)-6-oxo-1,6-dihydropyrimidine-5-carbonitrile], in the series with HEK293 cells (setting [3]), the IC50 is greater than 100 µM. The same measure, in the same setting: for `Cc1nc(-c2ccccc2)sc1C(=O)CSc1nc(-c2ccc3c(c2)OCO3)c(C#N)c(=O)[nH]1` [Compound 4h, 4-(benzo[d][1,3]dioxol-5-yl)-2-((2-(4-methyl-2-phenylthiazol-5-yl)-2-oxoethyl)thio)-6-oxo-1,6-dihydropyrimidine-5-carbonitrile] the value was greater than 100 µM; for `COc1ccc(-c2nc(C)c(C(=O)CSc3nc(-c4ccccc4)c(C#N)c(=O)[nH]3)s2)cc1` [Compound 4i, 2-((2-(2-(4-methoxyphenyl)-4-methylthiazol-5-yl)-2-oxoethyl)thio)-6-oxo-4-phenyl-1,6-dihydropyrimidine-5-carbonitrile], greater than 100 µM.

Consider `COc1ccc(-c2nc(C)c(C(=O)CSc3nc(-c4cccc(OC)c4)c(C#N)c(=O)[nH]3)s2)cc1` [Compound 4j, 4-(3-methoxyphenyl)-2-((2-(2-(4-methoxyphenyl)-4-methylthiazol-5-yl)-2-oxoethyl)thio)-6-oxo-1,6-dihydropyrimidine-5-carbonitrile], for which the viability at 10 µM with U87MG cells is less than 70%. Consider `COc1ccc(-c2nc(C)c(C(=O)CSc3nc(-c4ccc(OC)cc4)c(C#N)c(=O)[nH]3)s2)cc1` [Compound 4k, 4-(4-methoxyphenyl)-2-((2-(2-(4-methoxyphenyl)-4-methylthiazol-5-yl)-2-oxoethyl)thio)-6-oxo-1,6-dihydropyrimidine-5-carbonitrile], for which the IC50 in the series with HEK293 cells (setting [3]) is greater than 100 µM.

`COc1ccc(-c2nc(C)c(C(=O)CSc3nc(-c4ccc(OC)c(OC)c4)c(C#N)c(=O)[nH]3)s2)cc1` [Compound 4l, 4-(3,4-dimethoxyphenyl)-2-((2-(2-(4-methoxyphenyl)-4-methylthiazol-5-yl)-2-oxoethyl)thio)-6-oxo-1,6-dihydropyrimidine-5-carbonitrile]: the viability at 10 µM with U87MG cells was less than 70%.

Regarding `COc1ccc(-c2nc(C)c(C(=O)CSc3nc(-c4cccc(Cl)c4)c(C#N)c(=O)[nH]3)s2)cc1` [Compound 4m, 4-(3-chlorophenyl)-2-((2-(2-(4-methoxyphenyl)-4-methylthiazol-5-yl)-2-oxoethyl)thio)-6-oxo-1,6-dihydropyrimidine-5-carbonitrile], in the series on HEK293 cells (setting [3]), the IC50 was greater than 100 µM. Still for that read-out and setting: for `COc1ccc(-c2nc(C)c(C(=O)CSc3nc(-c4ccc5c(c4)OCO5)c(C#N)c(=O)[nH]3)s2)cc1` [Compound 4p, 4-(benzo[d][1,3]dioxol-5-yl)-2-((2-(2-(4-methoxyphenyl)-4-methylthiazol-5-yl)-2-oxoethyl)thio)-6-oxo-1,6-dihydropyrimidine-5-carbonitrile] the value was greater than 100 µM; for `Cc1nc(-c2ccc(Cl)cc2)sc1C(=O)CSc1nc(-c2ccccc2)c(C#N)c(=O)[nH]1` [Compound 4q, 2-((2-(2-(4-chlorophenyl)-4-methylthiazol-5-yl)-2-oxoethyl)thio)-6-oxo-4-phenyl-1,6-dihydropyrimidine-5-carbonitrile], greater than 100 µM. Still for that read-out and setting: for `COc1ccc(-c2nc(SCC(=O)c3sc(-c4ccc(Cl)cc4)nc3C)[nH]c(=O)c2C#N)cc1` [Compound 4s, 2-((2-(2-(4-chlorophenyl)-4-methylthiazol-5-yl)-2-oxoethyl)thio)-4-(4-methoxyphenyl)-6-oxo-1,6-dihydropyrimidine-5-carbonitrile] the value was greater than 100 µM; for `COc1ccc(-c2nc(SCC(=O)c3sc(-c4ccc(Cl)cc4)nc3C)[nH]c(=O)c2C#N)cc1OC` [Compound 4t, 2-((2-(2-(4-chlorophenyl)-4-methylthiazol-5-yl)-2-oxoethyl)thio)-4-(3,4-dimethoxyphenyl)-6-oxo-1,6-dihydropyrimidine-5-carbonitrile], greater than 100 µM; for `COc1ccc(-c2nc(SCC(=O)c3sc(-c4ccccc4)nc3C)nc(N)c2C#N)cc1` [Compound 5b, 4-amino-6-(4-methoxyphenyl)-2-((2-(4-methyl-2-phenylthiazol-5-yl)-2-oxoethyl)thio)pyrimidine-5-carbonitrile], greater than 100 µM. `Cc1nc(-c2ccccc2)sc1C(=O)CSc1nc(N)c(C#N)c(-c2ccc(Cl)cc2)n1` [Compound 5c, 4-amino-6-(4-chlorophenyl)-2-((2-(4-methyl-2-phenylthiazol-5-yl)-2-oxoethyl)thio)pyrimidine-5-carbonitrile]: in the series with HEK293 cells (setting [3]), the IC50 is greater than 100 µM. For the same compound, in series [1], the inhibition at 1 µM was -23%. In the case of `COc1ccc(-c2nc(C)c(C(=O)CSc3nc(N)c(C#N)c(-c4ccccc4)n3)s2)cc1` [Compound 5d, 4-amino-2-((2-(2-(4-methoxyphenyl)-4-methylthiazol-5-yl)-2-oxoethyl)thio)-6-phenylpyrimidine-5-carbonitrile], the IC50 in the series with HEK293 cells (setting [3]) was greater than 100 µM.

Turning to `COc1ccc(-c2nc(C)c(C(=O)CSc3nc(N)c(C#N)c(-c4ccc(OC)cc4)n3)s2)cc1` [Compound 5e, 4-amino-6-(4-methoxyphenyl)-2-((2-(2-(4-methoxyphenyl)-4-methylthiazol-5-yl)-2-oxoethyl)thio)pyrimidine-5-carbonitrile], the IC50 in the series on HEK293 cells (setting [3]) was greater than 100 µM. Also, the “cytotoxic effect on HEK293 (in words)” value with HEK293 cells (healthy cell line) is given as “no cytotoxic effect even at high concentrations”. Also, the inhibition at 1 µM in series [2] was -18%. Take `Cc1nc(-c2ccc(Cl)cc2)sc1C(=O)CSc1nc(N)c(C#N)c(-c2ccccc2)n1` [Compound 5g, 4-amino-2-((2-(2-(4-chlorophenyl)-4-methylthiazol-5-yl)-2-oxoethyl)thio)-6-phenylpyrimidine-5-carbonitrile]: in the series on HEK293 cells (setting [3]), the half-maximal inhibitory concentration (IC50) is greater than 100 µM. Regarding `COc1ccc(-c2nc(SCC(=O)c3sc(-c4ccc(Cl)cc4)nc3C)nc(N)c2C#N)cc1` [Compound 5h, 4-amino-2-((2-(2-(4-chlorophenyl)-4-methylthiazol-5-yl)-2-oxoethyl)thio)-6-(4-methoxyphenyl)pyrimidine-5-carbonitrile], in the series with HEK293 cells (setting [3]), the IC50 is greater than 100 µM. Further, in series [2], the inhibition at 1 µM is -22%. Take `N.N.[Cl][Pt][Cl]` [cisplatin, reference compound]: the IC50 in the series with MCF7 cells stood at 2.51 ± 0.29 µM; in the series with HEK293 cells (read-out: IC50 HEK293, MTT, mean ± SD, ND = viability higher than 50% at 100 μM), 8.44 ± 0.86 µM; with U87MG cells (read-out: IC50 U87MG, MTT, mean ± SD) it was 1.67 ± 0.04 µM. With `Cn1nnc2c(C(N)=O)ncn2c1=O` [temozolomide], the IC50 in the series with U87MG cell line was 130 to 171 µM.

As usually defined, the viability is a read-out of living cells in per cent, often relative to untreated cells. The IC50 is the midpoint of a concentration-inhibition curve. For orientation: inhibition means the change of the read-out against control, counted positive when it falls.

The record behind these values is article PMC7880896 (European journal of medicinal chemistry, 2020).
